# Source: ChEMBL document CHEMBL4706672 (J Med Chem, 2021)
# The source made the active and inactive calls. No cut-off for these calls is given here.
# Legend:
# [1] = molecular target: Protein cereblon/Signal transducer and activator of transcription 1-alpha/beta (Homo sapiens) (UniProt P42224+Q96SW2); assay: Protac activity at CRBN/STAT1 in human OVCAR-3 cells assessed as decrease in STAT1 expression levels at 2 to 20 uM after 12 hrs by western blot analysis; format: cell-based; conditions: dose 2-20 µM
# [2] = Selectivity index, ratio of IC50 for antiproliferative activity against STAT3 knockout human OVCAR-3 cells to IC50 for wild type human OVCAR-3 cells; format: functional
# [3] = system: BXPC-3; assay: Antiproliferative activity against human BxPC-3 cells assessed as reduction in cell viability incubated for 3 days by MTT assay; format: functional, cell-based; conditions: BXPC-3, 72 h
# [4] = system: MIA PaCa-2; assay: Antiproliferative activity against human MIA PaCa-2 cells assessed as reduction in cell viability incubated for 3 days by MTT assay; format: functional, cell-based; conditions: MIA PaCa-2, 72 h
# Summary of the method: (§1)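 MTT assay. Cells were seeded at 3000–6000/well and incubated overnight, then exposed to compound or DMSO vehicle for 3 days in RPMI-1640 or DMEM with 10% FBS at 37 °C, 5% CO2. MTT (3 mg/ml) was added for 3 h at 37 °C, formazan was dissolved in DMSO and absorbance read at 570 nm. IC50 from three independent experiments, mean ± SD.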
# [5] = system: BXPC-3; assay: Reduction in NQO1 levels in human BxPC-3 cells at 1 to 10 uM incubated for 16 hrs by western blot analysis; format: functional, cell-based; conditions: dose 1-10 µM
# Summary of the method: (§2)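 BxPC-3 cells seeded at 500 × 10^3 per well in 6-well plates, treated 16 h. Sonication lysis at 4 °C in Tris/NaCl/Triton/SDS buffer pH 7.4 with protease and phosphatase inhibitors, BCA protein assay, SDS-PAGE, PVDF transfer. Probed for STAT3, pSTAT3 and NQO1 with GAPDH loading control; fluorescent secondary detection.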
# [6] = molecular target: T1, Protein cereblon/Signal transducer and activator of transcription 3 (Homo sapiens, UniProt P40763+Q96SW2); assay: Protac activity at CRBN/STAT3 in human OVCAR-3 cells assessed as depletion of STAT3 at 2 to 20 uM after 12 hrs by western blot analysis; format: cell-based; conditions: dose 2-20 µM
# [7] = molecular target: T1, Protein cereblon/Signal transducer and activator of transcription 3; assay: Protac activity at CRBN/STAT3 in human OVCAR-3 cells assessed as decrease in STAT3 expression at 2 to 10 uM incubated for 24 hrs in presence of proteasome inhibitor MG132 by western blot analysis; format: cell-based; conditions: dose 2-10 µM
# [8] = molecular target: T1, Protein cereblon/Signal transducer and activator of transcription 3; assay: Protac activity at CRBN/STAT3 in human OVCAR-3 cells assessed as decrease in STAT3 phosphorylation at 2 to 20 uM after 6 hrs by western blot analysis; format: cell-based; conditions: dose 2-20 µM
# [9] = system: G1 to S phase transition protein 1 homolog GSPT1 (Homo sapiens); assay: Protac activity at CRBN/STAT3 in human BxPC-3 cells assessed as effect on GSPT1 protein expression level at 1 to 10 uM incubated for 16 hrs by western blot analysis; conditions: dose 1-10 µM
# [10] = molecular target: T1, Protein cereblon/Signal transducer and activator of transcription 3; assay: Protac activity at CRBN/STAT3 in human OVCAR-3 cells assessed as induction of STAT3 degradation at 1 to 20 uM incubated for 12 hrs in presence of competitive CRBN ligand pomalidomide by western blot analysis; format: cell-based; conditions: dose 1-20 µM
# [11] = molecular target: T1, Protein cereblon/Signal transducer and activator of transcription 3; assay: Protac activity at CRBN/STAT3 in human BxPC-3 cells assessed as decrease in STAT3 expression level after 12 hrs by western blot analysis; format: cell-based
# [12] = molecular target: T1, Protein cereblon/Signal transducer and activator of transcription 3; assay: Protac activity at CRBN/STAT3 in human BxPC-3 cells assessed as induction of STAT3 degradation at 1 to 5 uM after 12 hrs in presence of proteasome inhibitor bortezomib by western blot analysis; format: cell-based; conditions: dose 1-5 µM
# [13] = system: OVCAR-3; assay: Antiproliferative activity against human OVCAR-3 cells assessed as reduction in cell viability incubated for 3 days by MTT assay; format: functional, cell-based; conditions: OVCAR-3, 72 h; summary of the method: as §1
# [14] = system: HEK293; assay: Antiproliferative activity against human HEK293 cells assessed as reduction in cell viability incubated for 24 hrs by MTT assay; format: functional, cell-based; conditions: HEK293, 24 h
# Summary of the method: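 HEK-293 cells were treated with compound for 24 h, in parallel with the luciferase reporter assay. Viability was read by MTT absorbance at 570 nm, and IC50 was taken from three independent experiments.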
# [15] = molecular target: T1, Protein cereblon/Signal transducer and activator of transcription 3; assay: Protac activity at CRBN/STAT3 in human BxPC-3 cells assessed as effect on STAT3 expression level at 0.5 uM incubated for 16 hrs by western blot analysis; format: cell-based; summary of the method: as §2
# [16] = molecular target: Signal transducer and activator of transcription 3 (Homo sapiens) (UniProt P40763); assay: Inhibition of STAT3 phosphorylation in human BxPC-3 cells at 0.5 uM after 16 hrs by western blot analysis; format: cell-based
# Summary of the method: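 Cells were seeded in 6-well plates (BxPC-3 500 × 10^3, MIA PaCa-2 200 × 10^3 cells/well) and exposed to compound for 16 h. Lysis was at 4 °C by sonication in Tris/NaCl/Triton/SDS buffer, pH 7.4, with protease and phosphatase inhibitors. Lysates were run on SDS-PAGE, transferred to PVDF and probed for STAT3, pSTAT3 and NQO1 with GAPDH as loading control. Immunoblots were imaged on an Odyssey system.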
IC50 [3] [µM],IC50 [4] [µM],SMILES,IC50 [14] [µM],other results
4.3,1.3,O=C1CCC(N2C(=O)c3cccc(NCCOCCOCCNC(=O)c4cc5c(o4)C(=O)c4ccccc4C5=O)c3C2=O)C(=O)N1 (configuration not stated),,Activity [1]: Active; Ratio IC50 [2]: >6; Activity [5]: Active; Activity [6]: Active; Activity [7]: Active; Activity [8]: Active; Activity [9]: inactive; Activity [10]: Active; DC50 [11]: 7.8 µM; Activity [12]: Active; IC50 [13]: 0.3 µM
13.8,6.4,O=C1CCC(N2Cc3c(CCCCCNC(=O)c4cc5c(o4)C(=O)c4ccccc4C5=O)cccc3C2=O)C(=O)N1 (configuration not stated),,
,,O=C1CCC(N2C(=O)c3ccc(NCCOCCOCCNC(=O)c4cc5c(o4)C(=O)c4ccccc4C5=O)cc3C2=O)C(=O)N1 (configuration not stated),> 10,
20.4,16.7,O=C(COc1cccc2c1C(=O)N(C1CCC(=O)NC1=O)C2=O)NCCOCCOCCNC(=O)c1cc2c(o1)C(=O)c1ccccc1C2=O (configuration not stated),,
4.1,1.6,O=C1CCC(N2C(=O)c3cccc(NCCCCNC(=O)c4cc5c(o4)C(=O)c4ccccc4C5=O)c3C2=O)C(=O)N1 (configuration not stated),,
4.2,2,O=C1CCC(N2C(=O)c3cccc(OCCCCNC(=O)c4cc5c(o4)C(=O)c4ccccc4C5=O)c3C2=O)C(=O)N1 (configuration not stated),> 10,
1.7,4,O=C1CCC(N2C(=O)c3cccc(NCCNC(=O)c4cc5c(o4)C(=O)c4ccccc4C5=O)c3C2=O)C(=O)N1 (configuration not stated),> 30,
4.6,2.6,O=C1CCC(N2C(=O)c3cccc(NCCOCCNC(=O)c4cc5c(o4)C(=O)c4ccccc4C5=O)c3C2=O)C(=O)N1 (configuration not stated),,
23.8,10.5,O=C(COc1cccc2c1C(=O)N(C1CCC(=O)NC1=O)C2=O)NCCCCNC(=O)c1cc2c(o1)C(=O)c1ccccc1C2=O (configuration not stated),> 30,
6,3.7,O=C(COc1cccc2c1C(=O)N(C1CCC(=O)NC1=O)C2=O)NCCOCCOCCOCCNC(=O)c1cc2c(o1)C(=O)c1ccccc1C2=O (configuration not stated),,
,,O=C(NCCN1CCCCC1)c1cc2c(o1)C(=O)c1ccccc1C2=O,,Activity [15]: inactive; inhibition [16]: Active
7.5,5,O=C1CCC(N2C(=O)c3cccc(NCCOCCOCCOCCOCCOCCOCCNC(=O)c4cc5c(o4)C(=O)c4ccccc4C5=O)c3C2=O)C(=O)N1 (configuration not stated),10.8,
0.6,,O=C1CCC(N2C(=O)c3cccc(NCCCC4CCN(CCNC(=O)c5cc6c(o5)C(=O)c5ccccc5C6=O)CC4)c3C2=O)C(=O)N1 (configuration not stated),,
5.3,2.1,O=C1CCC(N2C(=O)c3cccc(C#CCCCNC(=O)c4cc5c(o4)C(=O)c4ccccc4C5=O)c3C2=O)C(=O)N1 (configuration not stated),18.6,
